Hits are enriched below; roughly 4.8% of the tested compounds scored in any of these assays.
HSF1 activator = increases HSF-1 driven luciferase reporter signal; actives 1.7% (n = 300,000); activation, % at 9 µM; NIH3T3-HGL HSF-1 luciferase reporter, MG132, 8 h; 100% = twice DMSO control signal;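 active = mean replicate activation of at least 50% with a set share of replicates each reaching 50%; inconclusive = only one of those two conditions met; inactive = mean below 50% and too few replicates reaching it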
HSF1 inh = HSF1 inhibition | actives 0.77% (n = 300,000) | activity change, negative = inhibition, % at 7.5 µM (by protocol) | NIH3T3-HGL HSE-luciferase, MG132-induced, luminescence 8 h; stronger effect = lower value | AID 2098;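 active = more than half of replicate wells show activity change below -50%, luminescence cut by over half; inconclusive = some wells, but at most half, below -50%; inactive = no replicate well below -50%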;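 note: luciferase reports HSF-1 transcriptional activity via heat shock element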
GPR7 antagonist = human neuropeptides B/W receptor 1 antagonism; P48145; GPR7-expressing cells, fluorescence antagonist assay; inhibition, % at 4.4 µM; actives 1.1% (n = 290,000); AID 1861; in the data active = inhibition above about 16%, passing the limit was not always enough;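 note: cells stimulated with the agonist NPW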
Target sequence (P48145 whole entry, looked up): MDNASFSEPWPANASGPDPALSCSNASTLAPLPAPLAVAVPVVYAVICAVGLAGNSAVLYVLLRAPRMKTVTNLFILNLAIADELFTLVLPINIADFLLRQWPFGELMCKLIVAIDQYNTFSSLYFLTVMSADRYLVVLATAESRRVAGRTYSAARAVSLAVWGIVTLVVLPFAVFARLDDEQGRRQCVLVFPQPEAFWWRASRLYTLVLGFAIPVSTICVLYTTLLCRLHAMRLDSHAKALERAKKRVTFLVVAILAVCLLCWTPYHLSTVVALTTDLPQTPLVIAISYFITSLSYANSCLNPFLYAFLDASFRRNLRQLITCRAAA
T cruzi inh = T. cruzi replication inhibition | T. cruzi beta-gal in NIH3T3, luminescence, 90 h | inhibition, % (test concentration not listed) | actives 1.4% (n = 300,000) | AID 1885;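 active = mean inhibition across valid replicates above about 55%, limit read from the data; inconclusive = mean below that limit but half or more replicates reach it; inactive = mean below it, under half of replicates reach it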;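 note: signal also drops with host cell toxicity which is not excluded here; higher percent means less beta-gal luminescence so fewer parasites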
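Assay system: NIH/3T3 host cells with β-galactosidase reporter T. cruzi; input: 5,000 host fibroblasts per well; compound: single 50 nL compound addition per well in DMSO; timing: ≥90 h infection period, 3 h prior cell attachment; measured by: GalScreen β-gal luminescence, detergent lysis, 60 min; evaluation: percent inhibition of parasite-derived β-gal signal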
Jurkat NFkB inh = inhibitors of the PMA/ionomycin-induced NF-kB reporter in Jurkat cells; PMA/ionomycin-induced NF-kB luciferase reporter, luminescence; inhibition, % at 4 µM; actives 0.53% (n = 330,000); in the data active = inhibition above about 50%
697 NFkB inh = inhibitors of the PMA/ionomycin-induced NF-kB reporter in 697 B cells; 697 B-cell NF-kB luciferase reporter, 16 h; inhibition, % at 4 µM; actives 0.33% (n = 330,000); AID 435022; in the data active = inhibition above about 35%
Each line names hits and unclear results; the compound was inactive in the other large screens.

CCOC(=O)c1cccc(NC(=O)Cn2c(CC(=O)NC)nc3ccccc32)c1	HSF1 activator 101
Cc1nccn1CC(=O)c1ccc(O)c(O)c1	none (no result: HSF1 activator, HSF1 inh, GPR7 antagonist, T cruzi inh)
Cc1cc(Cl)n2c(nc3ccccc32)c1C#N	T cruzi inh 71.4 (no result: Jurkat NFkB inh, 697 NFkB inh)
O=[N+]([O-])c1ccc(S(=O)(=O)N2CCN=C2SCc2ccc(F)cc2)cc1	T cruzi inh inconclusive
C/C(=N\NC(=O)c1ccc(CN2CCc3ccccc3C2)cc1)c1ccccc1O	HSF1 activator inconclusive, T cruzi inh 64.4
CCC1(c2ccccc2)NC(=S)N(c2ccc(C)c(C)c2)N1 (stereo not given)	HSF1 activator 52
CC(C)c1ccc(NC(=S)Nc2cccc3ccccc23)cc1	HSF1 inh -68
O=C(Nc1ncc(Cc2cccc(Cl)c2Cl)s1)C1CCCO1 (stereo not given)	HSF1 activator 57.6
Cc1ccc([N+](=O)[O-])cc1N(CC(=O)Nc1ccc(S(=O)(=O)Nc2cccc(C(F)(F)F)c2)cc1)S(C)(=O)=O	T cruzi inh 61
O=C(COC(=O)C1(c2cccc(F)c2)CCCC1)NCc1ccc2c(c1)OCO2	none
O=S(=O)(/C(=C/c1ccc(C(F)(F)F)cc1)c1nc2ccccc2[nH]1)c1ccccc1	HSF1 activator 180, GPR7 antagonist 26 (no result: Jurkat NFkB inh, 697 NFkB inh)
O=C(NCCCCNC(=O)c1ccccc1Br)c1ccccc1Br	none (no result: GPR7 antagonist, T cruzi inh)
c1cc2c3c(cccc3c1)C(N1CCCCCC1)=N2	GPR7 antagonist 32.3
CCCn1c(SCC(=O)NNC(=O)c2ccc(C)cc2)nnc1C(C)C	none
Cc1ccc(-n2nc3c(=O)n(CC(=O)NCc4ccccc4)nc(C)c3c2C)cc1	none
O=C(CN1C(=O)c2ccccc2S1(=O)=O)c1ccc(F)cc1	none
CCCOc1ccc(/C(O)=C2/C(=O)C(=O)N(CCN(C)C)C2c2ccc(O)c(OC)c2)cc1 (stereo not given)	HSF1 inh -76.9 (no result: Jurkat NFkB inh, 697 NFkB inh)
COCCn1nnnc1C(c1cccc(C#N)c1)N1CCCCCC1 (stereo not given)	none
Nc1c(C(=O)Nc2ccccc2Cl)nnn1-c1ccc2c(c1)OCCO2	HSF1 activator 57.6
CCSC(=O)N(CC)CC(=O)Nc1c(CC)cccc1CC	GPR7 antagonist 21
C=CCNC(=O)c1ccccc1NC(=O)Cc1ccccc1[N+](=O)[O-]	none
CN1CCN(S(=O)(=O)c2cnccc2N2CCN(c3cccc(Cl)c3)CC2)CC1	T cruzi inh 56
COC(=O)C1=CN(Cc2ccc(OC)c(OC)c2)C=C(C(=O)OC)C1c1ccccc1F	HSF1 inh -55, T cruzi inh inconclusive
CCn1nccc1C(=O)Nc1ccc(C(=O)OC(C)C)cc1	none
CCN1C(=O)c2cccc3c(S(=O)(=O)NCc4cccnc4)ccc1c23	none
CC(C)c1ccc(CCNC(=O)CCNS(=O)(=O)c2ccc(Br)cc2)cc1	none (no result: HSF1 activator, HSF1 inh, GPR7 antagonist, T cruzi inh)
CCOc1cc(/C=C2/C(=O)ON=C2C)ccc1OCc1ccc(F)cc1	HSF1 activator 62.6
CC(C)(C)c1ccc(/C=N/NC(=S)NC2CCCCC2)cc1	HSF1 activator 56
Cc1ccc(NC(=S)N(CCCN2CCOCC2)Cc2cccnc2)cc1C	T cruzi inh 68.4
C/C=C/c1ccc(OCC(O)CN(C)Cc2ccc(SC)cc2)c(OC)c1 (stereo not given)	T cruzi inh 60
O=C(c1ccc(CS(=O)c2ccccc2Cl)o1)N1CCN(c2ccccc2)CC1 (stereo not given)	none
O=C(COc1ccc([N+](=O)[O-])cc1)Nc1nc(-c2ccccn2)cs1	T cruzi inh 61.3 (no result: GPR7 antagonist)
CCOC(=O)Cc1nnc(Nc2cccc(C)c2)c2ccccc12	HSF1 activator 80.3
CC(C)CN(C(=O)Cn1ccccc1=O)C1CCS(=O)(=O)C1 (stereo not given)	none (no result: HSF1 activator, HSF1 inh, GPR7 antagonist, T cruzi inh)
Fc1ccccc1Nc1nc(-c2ccncc2)nc2ccccc12	T cruzi inh 55.2
Cc1n[nH]c(C)c1CCOc1ccc(C(C)C)cc1	HSF1 activator 100
S=c1nc(C2COc3ccccc3O2)[nH][nH]1 (stereo not given)	none
COCCn1nnnc1C(c1ccccc1)N1CCN(C(=O)c2ccco2)CC1 (stereo not given)	none
Cc1cccc(NC(=O)CN2C(=O)N/C(=C/c3cc(C)n(C(C)C)c3C)C2=O)c1	HSF1 inh -57, T cruzi inh inconclusive
Cc1ccc(S(=O)(=O)N(C)C)cc1NC(=O)c1ccccc1SCC(=O)N1CCCC1	none (no result: HSF1 activator, HSF1 inh, GPR7 antagonist, T cruzi inh)
COc1ccc(Cl)cc1NC(=O)CN(C)C(=O)CN1C(=O)NC2(CCCC2)C1=O	none (no result: GPR7 antagonist)
Oc1ccccc1-c1cc(C(F)(F)C(F)F)[nH]n1	none
COc1ccc(N=Cc2ccc(-c3ccccc3)o2)cc1	none
Cc1nnc(SCC(=O)N2CCCC2)n(N)c1=O	none
CC(C)[C@H](NC(=O)Cc1ccccc1)C(=O)OCc1cc(=O)n2c(n1)sc1ccccc12	HSF1 inh -72
CCC1(CC)NC(=O)N(CC(=O)OCc2nc3cc(C(=O)OC)ccc3c(=O)[nH]2)C1=O	none (no result: HSF1 activator, HSF1 inh, GPR7 antagonist, T cruzi inh)
Cc1cccc2sc(NC(=O)C3CCCO3)nc12 (stereo not given)	HSF1 activator 63.4
COc1cc(/C=C/c2ccc3cccc(O)c3n2)cc(Br)c1OC	T cruzi inh 72
COc1ccc(OC)c(C2C=C(C34CC5CC(CC(C5)C3)C4)NC(=S)N2)c1 (stereo not given)	T cruzi inh 65 (no result: HSF1 activator, HSF1 inh)
COc1ccc2nc(NC(=O)Nc3cccc4ccccc34)sc2c1	none
CCCCN(C(=O)CNC(=O)c1ccco1)C(C(=O)NC1CCCCC1)c1cccnc1 (stereo not given)	none
COc1ccc(CC2(CO)CCN(Cc3ccc(NC(C)=O)cc3)CC2)cc1	none
Clc1ccc(SCc2cc(N3CCOCC3)nc(-c3ccccn3)n2)cc1	T cruzi inh 60.4 (no result: HSF1 activator, HSF1 inh)
O=S(=O)(Nc1ccc(Cl)cn1)c1cccs1	none
CN(Cc1ccon1)C(=O)CC1C(=O)NCCN1Cc1cccc(Oc2ccccc2)c1 (stereo not given)	none (no result: HSF1 activator, HSF1 inh)
C[C@H]1COC(=O)CC/C=C\C[C@H](CC(=O)N(CCO)Cc2ccccc2)C(=O)N1	none (no result: HSF1 activator, HSF1 inh, GPR7 antagonist, T cruzi inh)
C/C(=N\Nc1nc(N2CCCCC2)nc(N2CCOCC2)n1)c1ccccc1O	T cruzi inh 55
CCOC(=O)CCS(=O)(=O)c1nc(-c2ccccc2)cc(C(F)(F)F)n1	HSF1 inh inconclusive, GPR7 antagonist 25.6
COc1ccc(C(=O)NC(=S)N2CCOCC2)cc1OC	none
CCc1nc2ccccc2c(NC(=O)CN2CC(C)CC(C)C2)c1C (stereo not given)	none
CCOc1ccc(NC(=O)CN(C)C(=O)c2ccc(N3CCOCC3)c([N+](=O)[O-])c2)cc1OCC	none
COc1ccc([C@@H]2[C@@H]3C(=O)N(C(C)(C)C)C(=O)[C@@H]3[C@]3(C)C(=O)N(c4ccc(C)cc4)C(=O)N23)cc1	none
Cc1ccc(C(=O)Nc2ccc3c(c2)OCO3)cc1Cl	none

Source: PubChem BioAssay (several laboratories)
